{"data": "Experimental data gathered from unrelated publications", "target": "Cholinesterase (BCHE, Homo sapiens, UniProt P06276)", "effect on": "enzyme activity", "mode": "inhibitor", "note": "Each line is one published result; the experiments were not run side by side."}
{"Structure (SMILES)": "COc1cccc(C=NNC(=O)c2cc(-c3cn(C)c4ccccc34)on2)c1O", "IC50 [nM]": "> 100000"}
{"Structure (SMILES)": "COc1ccc(S(=O)(=O)Oc2cc(OC)ccc2C=NNC(=O)c2ccc(F)cc2)cc1", "assay": "Ellman", "IC50 [nM]": 113}
{"Structure (SMILES)": "Cn1cc(-c2cc(C(=O)NN=Cc3ccccc3)no2)c2ccccc21", "IC50 [nM]": "> 100000"}
{"Structure (SMILES)": "O=[N+]([O-])c1c[nH]c(-c2n[nH]c(=S)n2/N=C/c2cc(O)cc(F)c2)c1", "assay": "Ellman", "IC50 [nM]": 9600}
{"Structure (SMILES)": "COc1cccc(C=NNC(=O)c2cc(-c3cn(C)c4ccccc34)on2)c1", "IC50 [nM]": "> 100000"}
{"Structure (SMILES)": "C#CCN(C)CCCCCCOc1cccc(CN(C)c2c3c(nc4ccccc24)CCCC3)c1", "assay": "Ellman", "IC50 [nM]": 320}
{"Structure (SMILES)": "O=[N+]([O-])c1c[nH]c(-c2n[nH]c(=S)n2/N=C/c2ccc(F)cc2O)c1", "assay": "Ellman", "IC50 [nM]": 7800}
{"Structure (SMILES)": "Cn1cc(-c2cc(C(=O)NN=Cc3ccncc3)no2)c2ccccc21", "IC50 [nM]": "> 100000"}
{"Structure (SMILES)": "COc1ccc(S(=O)(=O)Oc2ccccc2C=NNC(=O)c2ccc(F)cc2)cc1", "assay": "Ellman", "IC50 [nM]": 114}
{"Structure (SMILES)": "C#CCN(C)CCCCCCOCc1ccc(CN(C)c2c3c(nc4ccc(C)cc24)CCCC3)cc1", "assay": "Ellman", "IC50 [nM]": 1270}
{"Structure (SMILES)": "COc1ccc(S(=O)(=O)Oc2ccc(C=NNC(=O)c3ccc(F)cc3)cc2)cc1", "assay": "Ellman", "IC50 [nM]": 83.6}
{"Structure (SMILES)": "C#CCN(C)CCCCOCc1ccc(CN(C)c2c3c(nc4ccccc24)CCCC3)cc1", "assay": "Ellman", "IC50 [nM]": 1470}
{"Structure (SMILES)": "O=[N+]([O-])c1c[nH]c(-c2n[nH]c(=S)n2/N=C/c2ccc(Oc3ccccc3)cc2)c1", "assay": "Ellman", "IC50 [nM]": 21100}
{"Structure (SMILES)": "C#CCN(C)CCOc1cccc(CN(C)c2c3c(nc4ccccc24)CCCC3)c1", "assay": "Ellman", "IC50 [nM]": 2000}
{"Structure (SMILES)": "CCN(CC)c1ccc(C=NNC(=O)c2ccc(F)cc2)c(OS(=O)(=O)c2ccc(OC)cc2)c1", "assay": "Ellman", "IC50 [nM]": 97.2}
{"Structure (SMILES)": "Cn1cc(-c2cc(C(=O)NN=Cc3ccccc3Cl)no2)c2ccccc21", "IC50 [nM]": "> 100000"}
{"Structure (SMILES)": "O=[N+]([O-])c1c[nH]c(-c2n[nH]c(=S)n2/N=C/c2ccc(Br)c(Cl)c2)c1", "assay": "Ellman", "IC50 [nM]": 23100}
{"Structure (SMILES)": "C#CCN(C)CCCCCOc1cccc(CN(C)c2c3c(nc4ccccc24)CCCC3)c1", "assay": "Ellman", "IC50 [nM]": 330}
{"Structure (SMILES)": "Cn1cc(-c2cc(C(=O)NN=Cc3ccccc3F)no2)c2ccccc21", "IC50 [nM]": "> 100000"}
{"Structure (SMILES)": "C#CCN(C)CCCCCCCCOc1cccc(CN(C)c2c3c(nc4ccccc24)CCCC3)c1", "assay": "Ellman", "IC50 [nM]": 910}
{"Structure (SMILES)": "O=[N+]([O-])c1c[nH]c(-c2n[nH]c(=S)n2/N=C/c2ccc(F)cc2)c1", "assay": "Ellman", "IC50 [nM]": 9100}
{"Structure (SMILES)": "C#CCN(C)CCCCOCc1ccc(CN(C)c2c3c(nc4ccc(C)cc24)CCCC3)cc1", "assay": "Ellman", "IC50 [nM]": 1780}
{"Structure (SMILES)": "O=[N+]([O-])c1c[nH]c(-c2n[nH]c(=S)n2/N=C/c2ccc(F)c(O)c2)c1", "assay": "Ellman", "IC50 [nM]": 9700}
